pIC50, pKd: −log10 of the molar value. The source made the active and inactive calls. The rule behind the calls is not given here.
Tests used:
[1] = biological target: T1, Mitogen-activated protein kinase 8 (Homo sapiens, UniProt P45983); test: Inhibition of JNK1 by TR-FRET assay
Procedure, shortened: (§1)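 LanthaScreen TR-FRET kinase assay. JNK1 at 35 ng/mL, ATF2 substrate at 400 nM and ATP at 0.2 μM in 50 mM HEPES pH 7.5, 10 mM MgCl2, 1 mM EGTA, 0.01% Brij-35, with compound. Reaction ran 1 hr at room temperature, then terbium-labelled antibody plus EDTA were added.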

[2] = biological target: T2, Mitogen-activated protein kinase 9 (Homo sapiens, UniProt P45984); test: Displacement of biotin-labeled pep-JIP1from JNK2 by DELFIA assay
Procedure, shortened: (§2)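 Added Eu-labelled anti-GST antibody (300 ng/ml; 1.9 nM), compound in DMSO and GST-JNK2 at 10 nM final. Incubated 1 hr at 0 °C, washed 5 times, enhancement solution added, fluorescence read after 10 min (ex 340, em 615 nm). Controls were unlabelled peptide and no-compound blanks.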
Target sequence in this assay (P45984 whole entry): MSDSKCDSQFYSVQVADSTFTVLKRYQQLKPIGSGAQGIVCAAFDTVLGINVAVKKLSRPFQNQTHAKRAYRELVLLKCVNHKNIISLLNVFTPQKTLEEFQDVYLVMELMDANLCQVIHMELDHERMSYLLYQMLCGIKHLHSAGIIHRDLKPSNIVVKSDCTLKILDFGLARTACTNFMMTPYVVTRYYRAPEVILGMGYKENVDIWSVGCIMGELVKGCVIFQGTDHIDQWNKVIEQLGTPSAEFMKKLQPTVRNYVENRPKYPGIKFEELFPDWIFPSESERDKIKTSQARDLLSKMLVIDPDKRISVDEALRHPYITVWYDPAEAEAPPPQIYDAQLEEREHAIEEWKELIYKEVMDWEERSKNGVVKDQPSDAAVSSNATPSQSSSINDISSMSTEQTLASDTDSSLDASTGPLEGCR

[3] = Inhibition of JNK-mediated TNF-alpha-stimulated c-Jun phosphorylation by cell-based TR-FRET assay
Procedure, shortened: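 HeLa cells stably expressing GFP-c-Jun(1-79) plated at 10000/well in Opti-MEM with 1% charcoal/dextran-treated FBS, no phenol red, and left overnight. Pretreated 60 min with compound, then stimulated 30 min with TNF-alpha at 2 ng/ml. Lysed in buffer containing 2 nM terbium anti-phospho-c-Jun (Ser73) antibody and equilibrated 1 h at room temperature. TR-FRET ratio Em520/Em490 read with excitation at 340 nm.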

[4] = biological target: T1, Mitogen-activated protein kinase 8; test: Inhibition of JNK1 up to 25 uM by TR-FRET assay
Procedure, shortened: as §1, with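 “added. After a further hour, the 520/495 nm emission ratio was read.” for “added.”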

[5] = biological target: T2, Mitogen-activated protein kinase 9; test: Displacement of biotin-labeled pep-JIP1from JNK2 at 50 uM by DELFIA assay; procedure, shortened: as §2
Target sequence in this assay (P45984 whole entry, looked up): as the sequence (P45984 whole entry) above

[6] = biological target: Mitogen-activated protein kinase 14 (Homo sapiens, UniProt Q16539); test: Inhibition of p38alpha MAPK
[7] = biological target: RAC-alpha serine/threonine-protein kinase (Homo sapiens, UniProt P31749); test: Inhibition of AKT
Furin = Furin (Homo sapiens, UniProt P09958); test: Inhibition of FURIN
Lethal factor = biological target: T3, Lethal factor (Bacillus anthracis, UniProt P15917); test: Inhibition of Bacillus anthracis anthrax lethal factor
T3 sequence (P15917 whole entry): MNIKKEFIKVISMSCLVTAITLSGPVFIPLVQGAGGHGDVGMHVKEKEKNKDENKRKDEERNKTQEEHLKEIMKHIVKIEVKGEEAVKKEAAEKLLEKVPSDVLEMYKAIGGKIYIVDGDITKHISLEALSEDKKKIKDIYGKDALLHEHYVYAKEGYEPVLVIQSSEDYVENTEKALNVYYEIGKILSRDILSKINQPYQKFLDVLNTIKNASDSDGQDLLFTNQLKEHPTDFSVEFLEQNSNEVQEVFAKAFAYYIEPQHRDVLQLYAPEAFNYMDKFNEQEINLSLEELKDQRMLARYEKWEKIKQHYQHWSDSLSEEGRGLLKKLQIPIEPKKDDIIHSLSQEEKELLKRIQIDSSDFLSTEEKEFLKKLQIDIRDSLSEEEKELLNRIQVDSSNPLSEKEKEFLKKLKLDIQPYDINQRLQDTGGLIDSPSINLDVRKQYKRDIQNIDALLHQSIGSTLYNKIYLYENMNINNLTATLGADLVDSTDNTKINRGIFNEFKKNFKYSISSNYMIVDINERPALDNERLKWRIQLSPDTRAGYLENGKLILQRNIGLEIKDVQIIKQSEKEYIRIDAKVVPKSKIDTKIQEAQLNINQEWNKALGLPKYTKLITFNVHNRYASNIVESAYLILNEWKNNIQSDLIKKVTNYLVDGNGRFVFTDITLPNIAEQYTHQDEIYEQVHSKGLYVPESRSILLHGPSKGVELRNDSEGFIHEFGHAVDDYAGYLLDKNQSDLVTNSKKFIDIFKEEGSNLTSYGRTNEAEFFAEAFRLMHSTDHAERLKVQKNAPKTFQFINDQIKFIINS

[8] = Permeability assessed as drug flux at pH 7.4 by PAMPA assay; type: ADME
Procedure, shortened: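 PAMPA: filter impregnated with 1-20% phospholipid in organic solvent over an acceptor plate of aqueous buffer at pH 7.4. Donor added from a 20 μM stock (DMSO <2%). An equilibrium plate was prepared in parallel, and percent flux was calculated from acceptor versus equilibrium concentrations. Reference compounds included.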

[9] = Metabolic stability in rat plasma assessed as compound remaining after 30 mins by LC/MS-MS; type: ADME, cell-free; conditions: read-out: Stability
Procedure, shortened: (§3)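 Compound at 1 μM (2.5% final DMSO) incubated in fresh rat plasma at 37 °C. Reactions stopped at 0, 30 and 60 min with two volumes of methanol containing internal standard, then precipitated, centrifuged and analysed by LC-MS. Percent parent remaining relative to 0 min calculated from peak-area ratios to internal standard. Run in duplicate with a plasma-labile positive control.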

[10] = Metabolic stability in rat plasma assessed as compound remaining after 60 mins by LC/MS-MS; type: ADME, cell-free; conditions: read-out: Stability; procedure, shortened: as §3
[11] = biological target: Mitogen-activated protein kinase 9 (Homo sapiens, UniProt P45984, C163S); test: Inhibition of JNK2 C163S mutant by isothermal calorimetry
Procedure, shortened: (§4)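 Isothermal titration calorimetry at 25 °C. C163S or wild-type JNK2 at 50 μM in 20 mM sodium phosphate pH 7.4 with 5% DMSO and 0.01% Triton X-100. Titrant at 750 μM in the same buffer.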

[12] = biological target: T2, Mitogen-activated protein kinase 9; test: Inhibition of wild-type JNK2 by isothermal calorimetry; procedure, shortened: as §4
Target sequence in this assay (P45984 whole entry): as the sequence (P45984 whole entry) above

T1 sequence (P45983 whole entry): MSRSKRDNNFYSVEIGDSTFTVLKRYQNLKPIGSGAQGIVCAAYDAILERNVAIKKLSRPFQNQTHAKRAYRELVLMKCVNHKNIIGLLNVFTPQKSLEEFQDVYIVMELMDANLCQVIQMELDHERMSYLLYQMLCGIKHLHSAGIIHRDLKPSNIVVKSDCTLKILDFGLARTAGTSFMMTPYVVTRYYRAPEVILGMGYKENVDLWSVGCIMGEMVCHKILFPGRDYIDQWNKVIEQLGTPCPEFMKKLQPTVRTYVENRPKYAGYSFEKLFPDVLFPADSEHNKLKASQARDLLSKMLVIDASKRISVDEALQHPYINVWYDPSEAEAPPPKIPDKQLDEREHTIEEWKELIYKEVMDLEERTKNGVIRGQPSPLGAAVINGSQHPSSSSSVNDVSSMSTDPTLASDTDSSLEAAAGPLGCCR
Sequence of RAC-alpha serine/threonine-protein kinase (P31749 whole entry): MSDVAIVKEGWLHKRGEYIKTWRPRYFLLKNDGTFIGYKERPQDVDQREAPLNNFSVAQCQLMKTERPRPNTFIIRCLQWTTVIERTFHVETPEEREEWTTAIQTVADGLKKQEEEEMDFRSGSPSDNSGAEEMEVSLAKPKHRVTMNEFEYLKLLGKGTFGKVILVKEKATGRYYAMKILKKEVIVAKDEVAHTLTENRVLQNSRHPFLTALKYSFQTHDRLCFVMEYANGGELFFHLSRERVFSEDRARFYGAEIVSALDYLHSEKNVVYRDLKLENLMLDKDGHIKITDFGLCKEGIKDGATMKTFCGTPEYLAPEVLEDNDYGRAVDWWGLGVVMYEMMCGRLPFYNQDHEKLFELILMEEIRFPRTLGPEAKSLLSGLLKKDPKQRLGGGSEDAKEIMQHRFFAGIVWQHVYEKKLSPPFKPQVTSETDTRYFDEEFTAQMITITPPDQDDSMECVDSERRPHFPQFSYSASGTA
Sequence of Mitogen-activated protein kinase 9 (Homo sapiens, UniProt P45984, C163S) (P45984 whole entry C163S): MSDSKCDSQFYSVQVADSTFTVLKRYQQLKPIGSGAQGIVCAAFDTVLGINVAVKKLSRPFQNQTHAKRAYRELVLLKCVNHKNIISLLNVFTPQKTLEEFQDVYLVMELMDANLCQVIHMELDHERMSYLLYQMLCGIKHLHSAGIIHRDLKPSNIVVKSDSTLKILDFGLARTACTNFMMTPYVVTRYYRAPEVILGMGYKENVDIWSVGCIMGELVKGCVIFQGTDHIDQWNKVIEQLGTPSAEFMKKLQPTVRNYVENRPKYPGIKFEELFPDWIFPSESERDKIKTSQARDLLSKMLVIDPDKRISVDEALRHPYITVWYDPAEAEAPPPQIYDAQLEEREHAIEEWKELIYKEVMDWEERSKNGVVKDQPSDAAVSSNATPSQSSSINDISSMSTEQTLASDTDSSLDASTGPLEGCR
Sequence of Mitogen-activated protein kinase 14 (Q16539 whole entry): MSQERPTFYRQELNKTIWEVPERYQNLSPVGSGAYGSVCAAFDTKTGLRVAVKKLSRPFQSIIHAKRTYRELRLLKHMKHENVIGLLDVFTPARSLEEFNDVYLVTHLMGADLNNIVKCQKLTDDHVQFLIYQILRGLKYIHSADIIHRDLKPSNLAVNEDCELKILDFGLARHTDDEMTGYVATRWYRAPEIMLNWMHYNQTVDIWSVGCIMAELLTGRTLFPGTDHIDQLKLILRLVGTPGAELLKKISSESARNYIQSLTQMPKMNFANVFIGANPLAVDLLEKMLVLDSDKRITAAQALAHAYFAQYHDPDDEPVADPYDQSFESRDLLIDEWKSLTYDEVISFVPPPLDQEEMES
Sequence of Furin (P09958 whole entry): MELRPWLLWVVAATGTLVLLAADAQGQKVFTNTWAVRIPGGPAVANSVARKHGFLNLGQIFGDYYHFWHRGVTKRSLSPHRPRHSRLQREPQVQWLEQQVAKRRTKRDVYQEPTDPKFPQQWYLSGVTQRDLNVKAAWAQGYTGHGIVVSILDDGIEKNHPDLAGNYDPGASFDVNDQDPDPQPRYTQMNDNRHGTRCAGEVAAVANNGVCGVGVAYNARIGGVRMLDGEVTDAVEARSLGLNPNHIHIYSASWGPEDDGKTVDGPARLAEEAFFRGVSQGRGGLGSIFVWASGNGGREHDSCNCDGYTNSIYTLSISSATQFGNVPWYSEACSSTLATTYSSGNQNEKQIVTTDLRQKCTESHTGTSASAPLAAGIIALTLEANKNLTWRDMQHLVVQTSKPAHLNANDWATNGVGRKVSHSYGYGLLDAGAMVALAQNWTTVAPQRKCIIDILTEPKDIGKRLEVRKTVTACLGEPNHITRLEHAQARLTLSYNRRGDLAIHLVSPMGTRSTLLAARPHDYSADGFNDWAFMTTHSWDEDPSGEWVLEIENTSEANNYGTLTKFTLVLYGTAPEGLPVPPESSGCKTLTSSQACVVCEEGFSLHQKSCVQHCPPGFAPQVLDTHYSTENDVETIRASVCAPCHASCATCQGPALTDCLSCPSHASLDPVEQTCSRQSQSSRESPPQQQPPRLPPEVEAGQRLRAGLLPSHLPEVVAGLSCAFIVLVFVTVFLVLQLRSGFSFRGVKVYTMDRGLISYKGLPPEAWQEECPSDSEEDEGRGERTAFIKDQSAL

Row | SMILES | pIC50 [1] | pIC50 [2] | pIC50 [3] | inhibition [4] | inhibition [5] | pIC50 [6] | pIC50 [7] | pIC50 (Furin) | pIC50 (Lethal factor) | permeability [8] | remaining at 0.5 h [9] | remaining at 1 h [10] | pKd [11] | pKd [12]
1 | COc1ccc(CNc2nnc(Sc3ncc([N+](=O)[O-])s3)s2)cc1 | 5.04 | 7.00 | 4.68 |  |  |  |  |  |  |  |  |  |  | 
2 | CC(C)(C)Nc1nnc(Sc2ncc([N+](=O)[O-])s2)s1 |  |  |  | inactive | 20% |  |  |  |  |  |  |  |  | 
3 | CCC(C)Nc1nnc(Sc2ncc([N+](=O)[O-])s2)s1 (stereo not given) | 5.52 | 6.85 | 4.70 |  |  | < 4.00 | < 4.00 | < 4.30 | < 4.00 | 7.9% | 90% |  |  | 
4 | O=[N+]([O-])c1cnc(Sc2nnc(O)n2-c2ccc3c(c2)OCCO3)s1 |  | 6.30 |  |  |  |  |  |  |  | 5.5% |  | 0% | 4.29 | 5.09
5 | CCCCNc1nnc(Sc2ncc([N+](=O)[O-])s2)s1 |  |  |  | inactive | 20% |  |  |  |  |  |  |  |  | 
6 | O=[N+]([O-])c1cnc(Sc2nnc(NCC3CCCO3)s2)s1 (stereo not given) | 5.00 | 6.33 |  |  |  |  |  |  |  |  |  |  |  | 
7 | COCCNc1nnc(Sc2ncc([N+](=O)[O-])s2)s1 | 5.32 | 6.80 | 5.10 |  |  | < 4.00 | < 4.00 | < 4.30 | < 4.00 | 49.8% | 79.7% | 35% | 5.38 | 5.55
8 | O=[N+]([O-])c1cnc(Sc2nnc(NCc3ccccc3)s2)s1 |  |  |  | inactive | 20% |  |  |  |  |  |  |  |  | 
9 | CCCNc1nnc(Sc2ncc([N+](=O)[O-])s2)s1 | 5.17 | 6.54 |  |  |  | < 4.00 | < 4.00 | < 4.30 | < 4.00 | 30% | 48.1% | 42% | 5.14 | 5.03
10 | CCNc1nnc(Sc2ncc([N+](=O)[O-])s2)s1 | 4.00 | 5.00 |  |  |  |  |  |  |  |  |  |  |  | 
11 | COc1ccc(CCNc2nnc(Sc3ncc([N+](=O)[O-])s3)s2)cc1OC | 5.24 | 7.00 |  |  |  | < 4.00 | < 4.00 | < 4.30 | < 4.00 | 76.3% | 6.05% | 68% | 5.72 | 

Source: ChEMBL document CHEMBL1159095, “Synthesis and optimization of thiadiazole derivatives as a novel class of substrate competitive c-Jun N-terminal kinase inhibitors” (Bioorg Med Chem, 2010)
